Laboratory results as given in ChEMBL document CHEMBL1770139, “Synthesis of 'clickable' acylhomoserine lactone quorum sensing probes: unanticipated effects on mammalian cell activation” (Bioorg Med Chem Lett, 2011).
Activity calls are given as the source filed them. The rule behind the calls is not given here.

What was measured:
BMDM = test: Induction of PARP cleavage in mouse BMDM cells at 50 uM after 90 mins by Western blot analysis; type: cell-based
Procedure, shortened: (§1)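 Primary bone marrow-derived macrophages exposed to alkynyl AHL analogue at 50 μM for 90 minutes. Cell extracts were probed by Western blot for p38 phosphorylation, eIF2α phosphorylation and PARP cleavage.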

[1] = target: Eukaryotic translation initiation factor 2 subunit 1 (Mus musculus) (UniProt Q6ZWX6); test: Induction of phosphorylation of eIF2alpha in mouse BMDM cells at 50 uM after 90 mins by Western blot analysis; type: cell-based; procedure, shortened: as §1
Eukaryotic translation initiation factor 2 subunit 1 (Mus musculus), sequence (Q6ZWX6 whole entry): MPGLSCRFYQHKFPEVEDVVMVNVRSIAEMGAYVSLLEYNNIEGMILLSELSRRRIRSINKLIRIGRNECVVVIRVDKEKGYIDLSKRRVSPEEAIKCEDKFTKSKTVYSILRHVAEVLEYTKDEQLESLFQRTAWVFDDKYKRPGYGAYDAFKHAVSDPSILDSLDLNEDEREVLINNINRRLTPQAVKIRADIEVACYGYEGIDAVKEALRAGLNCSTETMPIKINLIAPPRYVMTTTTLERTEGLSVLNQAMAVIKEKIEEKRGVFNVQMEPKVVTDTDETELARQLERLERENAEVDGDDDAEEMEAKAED

[2] = target: MAP kinase p38 (Mus musculus) (UniProt P47811+O08911+Q9WUI1+Q9Z1B7); test: Induction of phosphorylation of p38 in mouse BMDM cells at 50 uM after 90 mins by Western blot analysis; type: cell-based; procedure, shortened: as §1
Pseudomonas aeruginosa = test: Induction of quorum sensing activity in lasI/rhlI-deleted Pseudomonas aeruginosa PAO-JP2 expressing plasmid pKD201 containing a LasI reporter coupled to the luxCDABE assessed as relative luminescence units normalized with respect to cell viability at 1 uM after 4 hrs by autoinducer activity assay
Procedure, shortened: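 Autoinducer assay in P. aeruginosa luminescence reporter strain PAO-JP2, a PAO1 lasI/rhlI double mutant carrying luxABCDE.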

Activity [1] | Activity [2] | Compound | Activity (BMDM) | Activity (Pseudomonas aeruginosa)
Active | Active | C#CCCCCCCCCC(=O)CC(=O)N[C@H]1CCOC1=O | Active | Active
Active | Active | CCCCCCCCCC(=O)CC(=O)N[C@H]1CCOC1=O | Active | Active
Active | Active | [N-]=[N+]=NCCCCCCCCCC(=O)CC(=O)N[C@H]1CCOC1=O | Active | inactive

Continued, compound first:

Compound | Activity [1] | Activity [2] | Activity (BMDM) | Activity (Pseudomonas aeruginosa)
[N-]=[N+]=NCCCCCCCCCC(=O)CC(=O)N[C@@H]1CCOC1=O | inactive | inactive | inactive | inactive
C#CCCCCC(=O)CC(=O)N[C@H]1CCOC1=O | inactive | inactive | inactive | inactive
